Measured values as given in ChEMBL document CHEMBL1687925, “Structure-activity relationships of cycloalkylamide derivatives as inhibitors of the soluble epoxide hydrolase” (J Med Chem, 2011).
In brackets after ≈: the same amount, converted by molar mass.

How the values were obtained:
[1] = Inhibition of human soluble epoxide […] using fluorescent CMNPC as substrate after 10 mins by fluorometric assay
In short: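 Recombinant human sEH, expressed in Sf9 cells via baculovirus with a His tag that was later removed, purified by metal-affinity and anion-exchange chromatography. Enzyme at 1 nM final, preincubated with inhibitor 10 min at 30 °C in 25 mM Bis-Tris/HCl pH 7.0. CMNPC then added at 5 μM. 6-Methoxy-2-naphthaldehyde fluorescence (ex 330/em 465 nm) followed for 10 min. IC50 by regression of at least six points; mean of three runs.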

[2] = Aqueous solubility of the compound in […] phosphate buffer at pH 7.4; format: physicochemical
In short: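 Light-scattering method at 25± 1.5 °C. Compound in DMSO was added at varying concentrations to 0.1 M sodium phosphate, pH 7.4, at 5:95 (v/v) DMSO:buffer. Insolubility was read as the rise in turbidity, measured as optical density at 650 nm.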

[3] = Aqueous solubility of the compound in […] phosphate buffer at pH 7.4 relative to AUDA; format: physicochemical

IC50 [1] [nM] | solubility [2] [µM] | fold change (FC) [3] | SMILES
> 1000 | – | – | O=C(O)C1CCC(C(=O)NCCCc2ccccc2)CC1 (stereo unspecified)
> 1000 | – | – | COC(=O)C1C2C=CC(C2)C1C(=O)NCCCc1ccccc1 (stereo unspecified)
180 | – | – | O=C(NCCCCc1ccccc1)C12CC3CC(CC(C3)C1)C2
> 1000 | – | – | COC(=O)C1CCCCC1C(=O)NCCCc1ccccc1 (stereo unspecified)
> 1000 | – | – | O=C(NCCCc1ccccc1)C1(c2ccccc2)CCCC1
1.8 | 31 (≈ 10.4 µg/mL) | – | COC(=O)c1ccc(CNC(=O)c2ccc3cc(O)ccc3c2)cc1
64 | – | – | O=C(NCCCc1ccccc1)C1CCC(C(F)(F)F)CC1 (stereo unspecified)
15 | – | – | O=C(NCCCc1ccccc1)C1CCc2ccccc2C1 (stereo unspecified)
> 1000 | – | – | O=C(NCCCc1ccccc1)C1CCCC1
> 1000 | – | – | O=C(NCc1ccccc1)C12CC3CC(CC(C3)C1)C2
78 | – | – | COC(=O)C1CCC(C(=O)NCCCc2ccccc2)CC1 (stereo unspecified)

Continued, compound first:

SMILES | IC50 [1] [nM] | solubility [2] [µM] | fold change (FC) [3]
COC(=O)c1ccc(CNC(=O)c2ccc3ccccc3c2)cc1 | 6.6 | 31 (≈ 9.9 µg/mL) | –
COc1ccc(NC(=O)C23CC4CC(CC(C4)C2)C3)cc1 | > 1000 | – | –
COC(=O)c1ccc(CNC(=O)C2CCc3ccccc3C2)cc1 (stereo unspecified) | 2.1 | 125 (≈ 40.4 µg/mL) | 2
COC(=O)c1ccc(CNC(=O)C23CC4CC(CC(C4)C2)C3)cc1 | 9.1 | 125 (≈ 40.9 µg/mL) | 2
CN(CCCc1ccccc1)C(=O)C12CC3CC(CC(C3)C1)C2 | 723 | – | –
O=C(NCCCc1ccccc1)C1CCC(O)CC1 (stereo unspecified) | > 1000 | – | –
O=C(NCCCc1ccccc1)C1CCCO1 (stereo unspecified) | > 1000 | – | –
O=C(O)CCCCCCCCCCCNC(=O)NC12CC3CC(CC(C3)C1)C2 | – | 63 (≈ 24.7 µg/mL) | –
O=C(NCCc1ccccc1)C12CC3CC(CC(C3)C1)C2 | 230 | – | –
CCOC(=O)c1ccc(NC(=O)C23CC4CC(CC(C4)C2)C3)cc1 | 101 | – | –
O=C(NCCCc1ccccc1)C1CC1 | > 1000 | – | –
O=C1CCC(C(=O)NCCCc2ccccc2)CC1 | > 1000 | – | –
O=C(NCCCc1ccccc1)C1CC=CCC1 (stereo unspecified) | 222 | – | –
COC(=O)c1ccc(CNC(=O)c2ccc3cc(OC)ccc3c2)cc1 | 2.4 | 15 (≈ 5.24 µg/mL) | –
O=C(NCCCc1ccccc1)C12CC3CC(CC(C3)C1)C2 | 41 | – | –
COC(=O)c1ccc2cc(NC(=O)C34CC5CC(CC(C5)C3)C4)ccc2c1 | 65 | – | –
COC(=O)c1ccc(CCNC(=O)C23CC4CC(CC(C4)C2)C3)cc1 | 230 | – | –
O=C(NCCCc1ccccc1)C1CCC(CO)CC1 (stereo unspecified) | 243 | – | –
O=C(NCCCc1ccccc1)C1CCCCC1 | 235 | – | –
O=C(NCCCc1ccccc1)C1(c2ccccc2)CC1 | > 1000 | – | –
CC(C)(C)C1CCC(C(=O)NCCCc2ccccc2)CC1 (stereo unspecified) | 58 | – | –
O=C(NCCCc1ccccc1)C1CCOCC1 | > 1000 | – | –
O=C(NCCCc1ccccc1)[C@@H]1C[C@H]1c1ccccc1 (relative stereo) | 288 | – | –
